Publication PMC4869561 (Inflammatory Bowel Diseases, 2016)
≈ marks a conversion by molar mass, not a printed value. Entries after “also recorded” stand apart in the source; their conditions may differ. Where two headings read alike, the source gives them in different places.

Tests used:
[1] = tested on: LPS-stimulated PBMCs; assay: LPS stimulation of PBMCs, IL-8 release; assay type: cell-based, human; details: for inhibition: Homo sapiens, PBMC, read-out: maximum inhibition of IL-8 release
Method in brief: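 Healthy-donor PBMCs (Lymphoprep) at 1 × 10^6 cells/mL in RPMI 1640 with 10% heat-inactivated FBS and 25 mM HEPES. Preincubated 2 h at 37°C, 5% CO2 with test compound 0.1–1000 ng/mL or DMSO 0.5% v/v. LPS 1 ng/mL then added for 24 h. Supernatant IL-8 measured by ELISA. At least 3 independent experiments.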

[2] = tested on: LPS-stimulated primary human macrophages; assay: LPS activation of monocyte-derived macrophages, IL-8 and TNF-α release; assay type: cell-based; details: for inhibition of IL-8 release / inhibition of TNF-α release: LPS-stimulated macrophages, up to maximum tested 250 ng/mL; for inhibition: Homo sapiens, Macrophage
Method in brief: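 CD14+ cells taken from human PBMCs by magnetic positive selection. Differentiated 12–14 days in RPMI with 10% FBS and GM-CSF 100 ng/mL. Plated at 2 × 10^5 cells/mL and equilibrated for 2 h. Pretreated 2 h with test compound or DMSO 0.5% v/v, then stimulated with LPS 10 ng/mL for 24 h. Supernatant IL-8 and TNF-α measured by ELISA.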

[3] = tested on: anti-CD3/anti-CD28-stimulated PBMCs; assay: CD3/CD28 stimulation of PBMCs, IL-2 and IFN-γ release; assay type: cell-based, human; details: for efficacy of inhibition of IFN-γ release / efficacy of inhibition of IL-2 release: anti-CD3/anti-CD28-stimulated PBMCs
[4] = tested on: HT29 cells; assay: IL-1β-stimulated IL-8 production by HT29 cells; assay type: cell-based, human; details: for maximum inhibition of IL-8 secretion, compound alone: IL-1β-stimulated HT29, 0.1-1000 ng/mL, maximum at 1000 ng/mL; for inhibitory effect on IL-8 secretion at 100 ng/mL: IL-1β-stimulated HT29, compound alone
[5] = tested on: myofibroblasts isolated from inflamed UC mucosa; assay: TNF-α-stimulated IL-6 and IL-8 release by UC myofibroblasts; assay type: cell-based, human; details: for maximum inhibition (efficacy) of IL-6 release / maximum inhibition (efficacy) of IL-8 release: UC myofibroblasts, TNF-α-stimulated, 0.01-10 μg/mL; for IC50: 24 h
Method in brief: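 Myofibroblasts grown from explants of inflamed resected UC mucosa in DMEM with 20% FBS and antibiotics, passaged with trypsin-EDTA and used at passage ≥4. Seeded at 5 × 10^4/well and cultured overnight. Stimulated with TNF-α 20 ng/mL plus DMSO 0.5% v/v or test compound (0.000001–1 or 0.01–10 μg/mL). After 24 h, IL-6 and IL-8 measured by ELISA as percent inhibition versus TNF-α + DMSO; at least 3 independent experiments.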

[6] = tested on: inflamed colonic biopsies from patients with UC; assay: Organ culture of inflamed colonic UC biopsies, cytokine release; assay type: cell-based, human; details: 24 h; for inhibition at 1 µg/mL: Homo sapiens
Method in brief: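 Inflamed colonic UC biopsies cultured one per well in serum-free HL-1 medium with penicillin/streptomycin at 37°C, 5% CO2. Treated with DMSO 0.5% v/v, test compounds at 1 μg/mL, the three selective inhibitors combined, or one compound at 0.001–1 μg/mL. After 24 h, supernatant IL-1β, IL-6 and IL-8 measured by ELISA. Results given as mean percent inhibition versus DMSO; at least 3 independent experiments.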

[7] = tested on: patients with active Crohn's disease; details: cited from earlier work
[8] = Propidium iodide flow cytometry cell viability assay; assay type: cell-based; details: concentrations tested in the cellular assays, data not shown
[9] = tested on: mouse acetic acid-induced colitis; details: mouse acetic acid-induced colitis model; cited from earlier work
[10] = tested on: rheumatoid arthritis patients; details: phase III trial; cited from earlier work
[11] = tested on: patients with UC; details: oral, clinical trial; cited from earlier work
[12] = read-out: inhibition of IL-8 release
[13] = read-out: inhibition of TNF-α release
[14] = Homo sapiens, read-out: IL-6 (IC50 Value)
[15] = Homo sapiens, read-out: IL-8 (IC50 Value)
[16] = read-out: inhibition of IL-1β release
[17] = read-out: inhibition of IL-6 release

SMILES	inhibition of IL-8 release [2]	inhibition of TNF-α release [2]	efficacy of inhibition of IFN-γ release [3]	efficacy of inhibition of IL-2 release [3]	maximum inhibition of IL-8 secretion, compound alone [4]	inhibitory effect on IL-8 secretion at 100 ng/mL [4]	maximum inhibition (efficacy) of IL-6 release [5]	maximum inhibition (efficacy) of IL-8 release [5]	inhibition [1] [%]	inhibition [2, 12] [%]	inhibition [2, 13] [%]	IC50 [5, 14] [µg/mL]	IC50 [5, 15] [µg/mL]	inhibition at 1 µg/mL [6, 16] [%]	inhibition at 1 µg/mL [6, 17] [%]	inhibition at 1 µg/mL [6, 12] [%]	other results
COc1ccc(-c2cc3nccn3c(Nc3ncccc3C(N)=O)n2)cc1OC [BAY-61-3606]	less than 50%	less than 50%	maximal efficacy	weaker inhibition	17%	Neither dasatinib nor BAY-61-3606 had any significant inhibitory effect	over 90%	over 90%									potency weaker than TOP1210, IL-8 release ([1]; LPS-stimulated PBMCs, ratio of IC50 values): ~300 fold; maximum inhibition of IL-8 release ([1]; LPS-stimulated PBMCs, up to maximum tested 1 μg/mL): 83%; efficacy of inhibition of IFN-γ release ([3]; listed as BAY61-3606): weaker inhibition; potency weaker than TOP1210, IFN-γ release ([3]; ratio of IC50 values): 120 fold
Cc1ccc(-n2nc(C(C)(C)C)cc2NC(=O)Nc2ccc(OCCN3CCOCC3)c3ccccc23)cc1 [BIRB-796]			inactive; also recorded: little-to-no effect	little-to-no effect			70%	70%	< 50	< 50	< 50	> 1	> 1	50 to 65	50 to 65	50 to 65	serum C-reactive protein ([7]; after 1 week): dose-dependent decrease; clinical efficacy endpoints compared to placebo ([7]; any time point): no clinical efficacy endpoints were reached
Cc1nc(Nc2ncc(C(=O)Nc3c(C)cccc3Cl)s2)cc(N2CCN(CCO)CC2)n1 [Dasatinib]						Neither dasatinib nor BAY-61-3606 had any significant inhibitory effect			< 50	< 50	87	> 1	> 1				inhibition at 10 µg/mL ([5]; Homo sapiens, read-out: inhibition of IL-8 release): ~70%; inhibition of IL-1β release ([6]; inflamed UC biopsies, 1 μg/mL): did not have any significant effect; inhibition of IL-6 release ([6]; inflamed UC biopsies, 1 μg/mL): did not have any significant effect; inhibition of IL-8 release ([6]; inflamed UC biopsies, 1 μg/mL): did not have any significant effect
C#Cc1cc(Nc2nccc(Oc3ccc(NC(=O)Nc4cc(C(C)(C)C)nn4-c4ccc(C)cc4)c4ccccc34)n2)cc(C(=O)NCCOCCOCCOC)c1 [TOP1210, 3-((4-((4-(3-(3-(tert-butyl)-1-(p-tolyl)-1H-pyrazol-5-yl)ureido)naphthalen-1 yl)oxy)pyrimidin-2-yl)amino)-5-ethynyl-N-(2-(2-(2-methoxyethoxy)ethoxy)ethyl)benzamide]	maximal inhibition	maximal inhibition	maximal inhibition		maximal efficacy				100			0.0022 (≈ 0.00276 µM)	0.0021 (≈ 0.00264 µM)	80 to 90	80 to 90	80 to 90	potency weaker than dasatinib, IL-2 release ([3]; ratio vs dasatinib): approximately 15 fold; potency weaker as inhibitor of IL-2 release compared with IFN-γ release ([3]; same compound, IL-2 vs IFN-γ): 18 fold; cell viability (propidium iodide, flow cytometry) [8]: not to effect cell viability
COc1cc(Nc2ncc(F)c(Nc3ccc4c(n3)N(COP(=O)(O)O)C(=O)C(C)(C)O4)n2)cc(OC)c1OC [fostamatinib]																	mucosal damage [9]: decrease mucosal damage; efficacy in rheumatoid arthritis [10]: limited efficacy
C[C@@H]1CCN(C(=O)CC#N)C[C@@H]1N(C)c1ncnc2[nH]ccc12 [tofacitinib]																	efficacy in UC [11]: effective
